Drawing on ChEMBL document CHEMBL3272052, “Imidazo[1,2-a]-s-triazine nucleosides. Synthesis and antiviral activity of the N-bridgehead guanine, guanosine, and guanosine monophosphate analogues of imidazo[1,2-a]-s-triazine” (J Med Chem, 1978), this text covers inhibition for seven molecules.

Active and inactive are the calls of the source. The calls are words filed in the database; no cut-off is given here.

Format in all cases: functional, organism-based
For assay [1], the system named is Enterovirus. Description: Antiviral activity against Rhinovirus 13 infected in human KB cells assessed as inhibition of virus-induced cytopathic effect after 72 hrs by microscopic analysis relative to control. The procedure, abridged:
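KB (human nasopharyngeal carcinoma) monolayers, 19-24 h old, were infected with 320 CCID50 of virus. Compound was added within 15 min at one-half-log dilutions from 1000 to 1 µg/mL. After 72 h at 37 °C, CPE and cytotoxicity were scored microscopically (0-4). The virus rating sums the control-minus-treated CPE scores over all levels, halving any level showing partial toxicity.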
In general terms: Cytopathic effects are the visible damage that an infection or toxin causes in cultured cells.

Assay [2] relates to Enterovirus. Description: Antiviral activity against Rhinovirus 1A infected in human KB cells assessed as inhibition of virus-induced cytopathic effect after 72 hrs by microscopic analysis relative to control.
Assay [3] has as its system Enterovirus. Description: Antiviral activity against Rhinovirus 2 infected in human KB cells assessed as inhibition of virus-induced cytopathic effect after 72 hrs by microscopic analysis relative to control.
For assay [4], the system named is Enterovirus. Nature of the assay: Antiviral activity against Rhinovirus 8 infected in human KB cells assessed as inhibition of virus-induced cytopathic effect after 72 hrs by microscopic analysis relative to control.
Assay [5] relates to Enterovirus. Nature of the assay: Antiviral activity against Rhinovirus 30 infected in human KB cells assessed as inhibition of virus-induced cytopathic effect after 72 hrs by microscopic analysis relative to control.

Take `O=c1nc2n([C@@H]3O[C@H](CO)[C@@H](O)[C@H]3O)ccn2c(=O)[nH]1`: the inhibition entry with Enterovirus [1] is “inactive”.
On the same count and under the same terms, then `O=c1[nH]c(=O)n2ccnc2[nH]1`, with “inactive”.
Regarding `Nc1nc(=O)n2ccn([C@@H]3O[C@H](COC(=O)c4ccccc4)[C@@H](OC(=O)c4ccccc4)[C@H]3OC(=O)c3ccccc3)c2n1`, the inhibition entry in the assay on Enterovirus [1] is “inactive”.
Consider `NC(=O)c1ncn([C@@H]2O[C@H](CO)[C@@H](O)[C@H]2O)n1`, for which the inhibition entry with Enterovirus [2], in the assay with Enterovirus [3], in the assay with Enterovirus [4], with Enterovirus [1] and in the assay with Enterovirus [5] was “Active” in each case.
As to `Nc1nc(=O)n2ccn([C@@H]3O[C@H](COP(=O)(O)O)[C@@H](O)[C@H]3O)c2n1`, the inhibition result in the assay on Enterovirus [2], in the assay on Enterovirus [4], with Enterovirus [1] and with Enterovirus [5] was “inactive” in each case. Moreover, the inhibition result with Enterovirus [3] is “Active”.
On to `Nc1nc(=O)n2cc[nH]c2n1`, for which the inhibition entry in the assay on Enterovirus [2], with Enterovirus [3], in the assay on Enterovirus [4], in the assay with Enterovirus [1] and in the assay with Enterovirus [5] was “Active” in each case.
As for `Nc1nc(=O)n2ccn([C@@H]3O[C@H](CO)[C@@H](O)[C@H]3O)c2n1`, the inhibition result in the assay on Enterovirus [2] and in the assay with Enterovirus [3] was “Active” in each case. In addition, the inhibition entry in the assay on Enterovirus [4], in the assay on Enterovirus [1] and in the assay on Enterovirus [5] was “inactive” in each case.
